{"source": "ChEMBL document CHEMBL3734704", "about": "“Synthesis and Biological Evaluation of Novel Bouchardatine Derivatives as Potential Adipogenesis/Lipogenesis Inhibitors for Antiobesity Treatment” (J Med Chem, 2015)", "key": {"[1]": {"assay": "Downregulation of C/EBP beta mRNA level in mouse 3T3L1 cells at 0.3 to 3 uM after 24 hrs by RT-PCR analysis", "format": "functional, cell-based", "conditions": "3T3-L1", "outline": "(§1)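 3T3-L1 preadipocytes in adipogenic cocktail with compound (0.3-3.0 µM; 3 µM for the 2 h and 24 h time course). Total RNA extracted, cDNA made from 1 µg RNA with oligo primer, then PCR: 95 °C 10 min, 35 cycles of 95 °C 30 s, annealing 45 s, 72 °C 1 min, final 72 °C 10 min. Normalized to actin; n = 3.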"}, "[2]": {"assay": "Cell cycle arrest in mouse 3T3L1 cells assessed as number of cells at G2/M phase at 3 uM after 24 hrs by flow cytometry (reference value: 37.2%)", "format": "functional, cell-based", "conditions": "3T3-L1"}, "[3]": {"assay": "Cell cycle arrest in mouse 3T3L1 cells assessed as number of cells at S phase at 3 uM after 24 hrs by flow cytometry (reference value: 18.1%)", "format": "functional, cell-based", "conditions": "3T3-L1"}, "[4]": {"assay": "Downregulation of ACC level in mouse 3T3L1 cells after 6 days by western blot analysis", "format": "functional, cell-based", "conditions": "3T3-L1", "outline": "(§2)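 3T3-L1 preadipocytes incubated in adipogenic cocktail with or without compound (0.3, 1.0, 3.0 µM) for the stated periods. Protein levels measured by Western blot (RIPA lysis, PVDF, BSA block, primary 16 h at 4 °C, HRP secondary), normalized to GAPDH/Tubulin and expressed relative to controls; n = 3.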"}, "[5]": {"assay": "Decrease in triglyceride level in mouse 3T3L1 cells during all developmental stages at 0.5 uM for 9 days", "format": "functional, cell-based", "conditions": "3T3-L1", "outline": "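During 3T3-L1 differentiation with compound present (0.5 µM, or 5 µM for one compound), cells were collected and counted every day and triglyceride content was measured by TG assay.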"}, "[6]": {"assay": "Downregulation of PPAR-gamma mRNA level in mouse 3T3L1 cells at 3 uM after 24 hrs by RT-PCR analysis", "format": "functional, cell-based", "conditions": "3T3-L1", "outline": "as §1"}, "3T3-L1 [7]": {"tested_on": "3T3-L1", "assay": "Induction of apoptosis in mouse 3T3L1 cells assessed as early apoptotic cells at 1 uM after 24 hrs by annexin-V-FITC and PI staining based flow cytometry (reference value: 0.56%)", "format": "functional"}, "[8]": {"assay": "Decrease in triglyceride level in mouse 3T3L1 cells at 1 uM measured during 0 to 3 days by oil red O staining based microscopic analysis", "format": "functional, cell-based", "conditions": "3T3-L1", "outline": "(§3)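 3T3-L1 cells given 1 µM compound during day 0-3, 0-6, 0-9, 3-6, 3-9 or 6-9 of differentiation. On Day 9, intracellular lipid measured by TG assay (Triton lysate, GPO-POD kit, per protein) and by Oil Red O staining with microscopy; n = 3.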"}, "[9]": {"assay": "Decrease in triglyceride level in mouse 3T3L1 cells at 1 uM measured during 6 to 9 days by oil red O staining based microscopic analysis", "format": "functional, cell-based", "conditions": "3T3-L1", "outline": "as §3"}, "[10]": {"biological_target": "T1, Serine/threonine-protein kinase STK11 (Mus musculus) (UniProt Q9WTK7)", "T1 sequence (whole entry)": "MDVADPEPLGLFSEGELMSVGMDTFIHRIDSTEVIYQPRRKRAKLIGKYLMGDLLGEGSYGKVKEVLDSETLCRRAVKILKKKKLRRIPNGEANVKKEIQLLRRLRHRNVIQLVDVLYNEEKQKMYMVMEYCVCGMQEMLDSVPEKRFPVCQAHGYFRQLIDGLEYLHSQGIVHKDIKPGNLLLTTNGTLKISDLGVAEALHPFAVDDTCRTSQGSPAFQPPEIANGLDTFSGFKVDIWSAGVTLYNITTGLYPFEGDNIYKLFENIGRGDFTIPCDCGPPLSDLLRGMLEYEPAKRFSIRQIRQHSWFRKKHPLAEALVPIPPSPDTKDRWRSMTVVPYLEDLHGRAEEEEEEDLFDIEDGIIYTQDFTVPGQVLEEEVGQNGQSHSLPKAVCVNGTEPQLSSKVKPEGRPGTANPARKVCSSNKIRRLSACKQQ", "assay": "Activation of LKB1-mediated AMPK in mouse 3T3L1 cells assessed as increase in phophorylated AMPK alpha at Thr 172 residue level at 3 uM after 10 mins by western blot analysis", "format": "cell-based", "conditions": "3T3-L1", "outline": "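3T3-L1 preadipocytes held in adipogenic cocktail with or without compound at 3 µM, time course (10 min, 2 h, 24 h) during differentiation. Lysis in RIPA with protease/phosphatase inhibitors, SDS-PAGE, PVDF, BSA block, primary antibody 16 h at 4 °C, HRP secondary. Bands normalized to GAPDH, with the 10 min DMSO group set as 100%; n = 3.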"}, "[11]": {"assay": "Downregulation of SREBP-1c mRNA level in mouse 3T3L1 cells at 0.3 to 3 uM after 24 hrs by RT-PCR analysis", "format": "functional, cell-based", "conditions": "3T3-L1", "outline": "as §1"}, "[12]": {"assay": "Cytotoxicity against mouse 3T3L1 cells preadipocytes assessed as cell viability at 1 to 10 uM for 24, 48 and 72 hrs by LDH release assay relative to control", "conditions": "3T3-L1 preadipocyte cells"}, "[13]": {"assay": "Cell cycle arrest in mouse 3T3L1 cells assessed as number of cells at G0/G1 phase at 3 uM after 24 hrs by flow cytometry (reference value: 37.6%)", "format": "functional, cell-based", "conditions": "3T3-L1"}, "3T3-L1 [14]": {"tested_on": "3T3-L1", "assay": "Induction of apoptosis in mouse 3T3L1 cells assessed as viable cells at 3 uM after 24 hrs by annexin-V-FITC and PI staining based flow cytometry (reference value: 98.95%)", "format": "functional", "conditions": "3T3-L1, 24 h, read-out: Activity"}, "[15]": {"assay": "Downregulation of FAS level in mouse 3T3L1 cells after 6 days by western blot analysis", "format": "functional, cell-based", "conditions": "3T3-L1", "outline": "as §2"}, "[16]": {"assay": "Downregulation of C/EBP beta mRNA level in mouse 3T3L1 cells at 3 uM after 2 and 24 hrs by RT-PCR analysis", "format": "functional, cell-based", "conditions": "3T3-L1", "outline": "as §1"}, "[17]": {"assay": "Downregulation of PPAR-gamma mRNA level in mouse 3T3L1 cells at 0.3 to 3 uM after 24 hrs by RT-PCR analysis", "format": "functional, cell-based", "conditions": "3T3-L1", "outline": "as §1"}, "[18]": {"assay": "Cell cycle arrest in mouse 3T3L1 cells assessed as number of cells at G0/G1 phase at 0.3 uM after 24 hrs by flow cytometry (reference value: 37.6%)", "format": "functional, cell-based", "conditions": "3T3-L1"}, "[19]": {"assay": "Cell cycle arrest in mouse 3T3L1 cells assessed as number of cells at S phase at 0.3 uM after 24 hrs by flow cytometry (reference value: 18.1%)", "format": "functional, cell-based", "conditions": "3T3-L1"}, "3T3-L1 [20]": {"tested_on": "3T3-L1", "assay": "Induction of apoptosis in mouse 3T3L1 cells assessed as viable cells at 0.3 uM after 24 hrs by annexin-V-FITC and PI staining based flow cytometry (reference value: 98.95%)", "format": "functional", "conditions": "3T3-L1, 24 h, read-out: Activity"}, "[21]": {"assay": "Downregulation of C/EBP delta mRNA level in mouse 3T3L1 cells at 0.3 to 3 uM after 24 hrs by RT-PCR analysis", "format": "functional, cell-based", "conditions": "3T3-L1", "outline": "as §1"}, "3T3-L1 [22]": {"tested_on": "3T3-L1", "assay": "Induction of apoptosis in mouse 3T3L1 cells assessed as early apoptotic cells at 3 uM after 24 hrs by annexin-V-FITC and PI staining based flow cytometry (reference value: 0.56%)", "format": "functional"}, "3T3-L1 [23]": {"tested_on": "3T3-L1", "assay": "Induction of apoptosis in mouse 3T3L1 cells assessed as late apoptotic cells at 1 uM after 24 hrs by annexin-V-FITC and PI staining based flow cytometry (reference value: 0.03%)", "format": "functional"}}, "note": "Calls of active or inactive are those of the source. No cut-off for these calls is given here.", "data": [{"compound": "O=Cc1c(-c2nc(NCCN3CCCC3)c3ccccc3n2)[nH]c2ccccc12", "values": [{"measurement": "inhibition", "setting": "[1]", "value": "Active"}, {"measurement": "Activity", "setting": "[2]", "value": 57.9, "unit": "%"}, {"measurement": "Activity", "setting": "[3]", "value": 3.3, "unit": "%"}, {"measurement": "inhibition", "setting": "[4]", "value": "Dose-dependent effect"}, {"measurement": "inhibition", "setting": "[5]", "value": "Active"}, {"measurement": "inhibition", "setting": "[6]", "value": "Active"}, {"measurement": "Activity", "setting": "3T3-L1 [7]", "value": 0.84, "unit": "%"}, {"measurement": "inhibition", "setting": "[8]", "value": 85, "unit": "%"}, {"measurement": "inhibition", "setting": "[9]", "value": 60, "unit": "%"}, {"measurement": "Activity", "setting": "[10]", "value": "Active"}, {"measurement": "inhibition", "setting": "[11]", "value": "Active"}, {"measurement": "viability at 72 h, 10 µM", "setting": "[12]", "value": 83, "unit": "%"}, {"measurement": "Activity", "setting": "[13]", "value": 33.5, "unit": "%"}, {"measurement": "viability at 3 µM", "setting": "3T3-L1 [14]", "value": 97.7, "unit": "%"}, {"measurement": "inhibition", "setting": "[15]", "value": "Dose-dependent effect"}, {"measurement": "inhibition", "setting": "[16]", "value": "Active"}, {"measurement": "inhibition", "setting": "[17]", "value": "Active"}, {"measurement": "Activity", "setting": "[18]", "value": 51.8, "unit": "%"}, {"measurement": "Activity", "setting": "[19]", "value": 6.4, "unit": "%"}, {"measurement": "viability at 0.3 µM", "setting": "3T3-L1 [20]", "value": 96.5, "unit": "%"}, {"measurement": "inhibition", "setting": "[21]", "value": "Active"}, {"measurement": "Activity", "setting": "3T3-L1 [22]", "value": 0.39, "unit": "%"}, {"measurement": "Activity", "setting": "3T3-L1 [23]", "value": 0.25, "unit": "%"}]}]}
